Measured values from ChEMBL document CHEMBL1126275, “Conformationally restrained, chiral (phenylisopropyl)amino-substituted pyrazolo[3,4-d]pyrimidines and purines with selectivity for adenosine A1 and A2 receptors” (J Med Chem, 1992).

Tests used:
[1] = target: Adenosine receptors; A1 & A2 (Rattus norvegicus) (UniProt P29276+P25099+P30543); test: Selectivity ratio against Adenosine A1 and A2 Receptors, ratio of Ki; type: protein assay
Summary of the method: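 Ratio of A2 Ki ([³H]NECA, rat striatum, 25 °C) to A1 Ki ([³H]CHA, whole rat brain membranes, 25 °C). Each Ki is a geometric mean from a single triplicate determination.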

Adenosine A2 receptor = Adenosine A2 receptor (Rattus norvegicus, UniProt P29276+P30543); test: Inhibition of [3H]NECA binding to Adenosine A2 receptor in rat brain striatum; type: tissue-based
Summary of the method: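 [³H]NECA binding in rat brain striatum at 25 °C. Compounds from millimolar DMSO stocks diluted in water. Ki given as geometric mean ± standard error of a single determination in triplicate.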

Adenosine receptor A1 [2] = target: T1, Adenosine receptor A1 (Rattus norvegicus, UniProt P25099); test: Inhibition of [3H]CHA binding to Adenosine A1 receptor in whole rat brain membranes; type: cell membranes
T1 sequence (P25099 whole entry): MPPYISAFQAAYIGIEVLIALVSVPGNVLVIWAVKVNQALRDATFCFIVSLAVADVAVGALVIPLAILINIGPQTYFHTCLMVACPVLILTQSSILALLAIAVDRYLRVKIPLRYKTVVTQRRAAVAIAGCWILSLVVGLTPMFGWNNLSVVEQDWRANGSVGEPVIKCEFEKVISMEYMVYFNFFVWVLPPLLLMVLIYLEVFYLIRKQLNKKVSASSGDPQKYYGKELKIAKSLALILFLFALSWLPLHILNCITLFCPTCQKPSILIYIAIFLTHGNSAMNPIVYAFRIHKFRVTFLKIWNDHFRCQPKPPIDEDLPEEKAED
Summary of the method: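 Whole rat brain membranes; [³H]CHA binding measured at 25 °C. Compounds from millimolar DMSO stocks diluted in water. Ki given as geometric mean ± standard error of a single determination run in triplicate.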

Adenosine receptor A1 [3] = target: T1, Adenosine receptor A1; test: Inhibition of [3H]CHA binding to Adenosine A1 receptor in rat cerebral cortical membranes; type: cell membranes, Membrane
Summary of the method: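 Rat cerebral cortical membranes; displacement of [³H]CHA binding. Test compounds held as millimolar DMSO stocks, warmed to room temperature and diluted in water. Values from a single competition experiment, each concentration in triplicate.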

| SMILES | Selectivity ratio [1] | Ki (Adenosine A2 receptor) | Ki (Adenosine receptor A1 [2]) | IC50 (Adenosine receptor A1 [3]) |
| --- | --- | --- | --- | --- |
| CCCOC1=Nc2c(cnn2-c2ccccc2)C2=N[C@H](C)[C@@H](c3ccccc3)N12 | 1.5 | 11 µM | 7.4 µM |  |
| CCCOc1nc(N[C@H](CO)Cc2ccccc2)c2ncn(-c3ccccc3)c2n1 | 58 | 5.6 µM | 0.096 µM |  |
| CCCOc1nc(N[C@@H](CO)Cc2ccccc2)c2ncn(-c3ccccc3)c2n1 | 68 | 30 µM | 0.44 µM |  |
| CCCOC1=Nc2c(ncn2-c2ccccc2)C2=N[C@H](Cc3ccccc3)CN12 | 22 | 72 µM | 3.2 µM |  |
| CCCOC1=Nc2c(cnn2-c2ccccc2)C2=N[C@H](Cc3ccccc3)CN12 | > 100 | > 100 µM | 0.62 µM |  |
| CCCOC1=Nc2c(cnn2-c2ccccc2)C2=N[C@@H](C)[C@H](c3ccccc3)N12 | 1.4 | 45 µM | 33 µM |  |
| CCCOC1=Nc2c(ncn2-c2ccccc2)C2=N[C@@H](Cc3ccccc3)CN12 | 0.18 | 1.6 µM |  |  |
| CCCOC1=Nc2c(cnn2-c2ccccc2)C2=N[C@@H](Cc3ccccc3)CN12 | 0.35 | 3.3 µM | 9.4 µM |  |

Continued, values first:

| Selectivity ratio [1] | Ki (Adenosine A2 receptor) | Ki (Adenosine receptor A1 [2]) | IC50 (Adenosine receptor A1 [3]) | SMILES |
| --- | --- | --- | --- | --- |
|  |  |  | 33 µM | Cn1c(=O)c2cnn(-c3ccccc3)c2n(C)c1=O |
|  | 0.37 µM | 0.35 µM |  | CCCOc1nc(N[C@H](CO)Cc2ccccc2)c2cnn(-c3ccccc3)c2n1 (stereo in doubt; 10b) [listing 1 of 2 here] |
| 2.6 |  |  |  | CCCOc1nc(N[C@H](CO)Cc2ccccc2)c2cnn(-c3ccccc3)c2n1 (stereo in doubt; 10a) [listing 1 of 2 here] |
| 0.31 | 0.31 µM | 1 µM |  | CCCOc1nc(N[C@H](C)[C@@H](O)c2ccccc2)c2cnn(-c3ccccc3)c2n1 |
| 1 |  |  |  | CCCOc1nc(N[C@H](CO)Cc2ccccc2)c2cnn(-c3ccccc3)c2n1 (stereo in doubt; 10b) [listing 2 of 2 here] |
|  |  |  | 4.8 µM | COc1nc2c(cnn2-c2ccccc2)c(=O)n1C |
|  |  |  | 35 µM | CCCn1c(=O)n(C)c(=O)c2cnn(-c3ccccc3)c21 |
| 0.22 | 1.4 µM | 6.3 µM |  | CCCOc1nc(N[C@@H](C)[C@H](O)c2ccccc2)c2cnn(-c3ccccc3)c2n1 |
|  | 4.2 µM | 1.6 µM |  | CCCOc1nc(N[C@H](CO)Cc2ccccc2)c2cnn(-c3ccccc3)c2n1 (stereo in doubt; 10a) [listing 2 of 2 here] |
